Measurements: ChEMBL document CHEMBL5696442, “Discovery of type II inhibitors of TGFβ-activated kinase 1 (TAK1) and mitogen-activated protein kinase kinase kinase kinase 2 (MAP4K2)” (J Med Chem, 2015)

What was measured:
[1] = molecular target: T1, Ephrin type-B receptor 4 (Homo sapiens) (UniProt P54760); assay: Inhibition of EphB4 ACT labeling site in human A-375 cells at 0.5 uM by KiNativ Profiling analysis relative to control; format: cell-based
T1 sequence (whole entry): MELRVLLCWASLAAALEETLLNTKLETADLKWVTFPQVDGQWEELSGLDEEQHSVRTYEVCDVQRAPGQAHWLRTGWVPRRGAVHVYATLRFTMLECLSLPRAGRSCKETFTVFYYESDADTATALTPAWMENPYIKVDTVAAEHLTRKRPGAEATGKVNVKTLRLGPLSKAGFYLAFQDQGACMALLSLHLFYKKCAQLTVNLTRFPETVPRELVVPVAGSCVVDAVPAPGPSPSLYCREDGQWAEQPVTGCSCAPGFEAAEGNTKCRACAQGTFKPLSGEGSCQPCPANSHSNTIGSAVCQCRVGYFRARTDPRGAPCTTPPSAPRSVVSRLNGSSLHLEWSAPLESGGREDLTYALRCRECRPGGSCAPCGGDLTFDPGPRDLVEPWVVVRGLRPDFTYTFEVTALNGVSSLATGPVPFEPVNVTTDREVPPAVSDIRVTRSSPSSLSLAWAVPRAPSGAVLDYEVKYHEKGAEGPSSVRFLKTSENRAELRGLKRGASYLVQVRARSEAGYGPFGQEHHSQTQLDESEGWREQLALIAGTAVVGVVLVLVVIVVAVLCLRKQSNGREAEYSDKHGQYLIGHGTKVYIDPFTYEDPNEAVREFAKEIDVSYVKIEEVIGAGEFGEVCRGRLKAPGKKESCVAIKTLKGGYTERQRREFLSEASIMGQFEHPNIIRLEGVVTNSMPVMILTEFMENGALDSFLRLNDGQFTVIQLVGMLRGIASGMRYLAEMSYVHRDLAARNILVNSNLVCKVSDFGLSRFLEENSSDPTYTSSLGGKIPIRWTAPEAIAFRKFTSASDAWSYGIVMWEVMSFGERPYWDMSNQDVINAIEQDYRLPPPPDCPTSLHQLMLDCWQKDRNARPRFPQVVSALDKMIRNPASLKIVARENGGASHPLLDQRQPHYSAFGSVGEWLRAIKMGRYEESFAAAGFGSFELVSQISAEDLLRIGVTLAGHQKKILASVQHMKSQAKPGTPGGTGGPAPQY
Procedure, shortened: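 Live A375 melanoma cells were treated with compound at 0.5 or 5 μM, then lysed. Lysates were labeled with a lysine-reactive ATP or ADP-biotin probe. The read-out was protection of each kinase probe-labeling site from labeling, relative to control.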

[2] = molecular target: Tyrosine-protein kinase JAK1 (Homo sapiens) (UniProt P23458); assay: Inhibition of JAK1 domain2 Lys1 labeling site in human A-375 cells at 5 uM by KiNativ Profiling analysis relative to control; format: cell-based
Tyrosine-protein kinase JAK1 (Homo sapiens), sequence (P23458 whole entry, the tested form may be a part): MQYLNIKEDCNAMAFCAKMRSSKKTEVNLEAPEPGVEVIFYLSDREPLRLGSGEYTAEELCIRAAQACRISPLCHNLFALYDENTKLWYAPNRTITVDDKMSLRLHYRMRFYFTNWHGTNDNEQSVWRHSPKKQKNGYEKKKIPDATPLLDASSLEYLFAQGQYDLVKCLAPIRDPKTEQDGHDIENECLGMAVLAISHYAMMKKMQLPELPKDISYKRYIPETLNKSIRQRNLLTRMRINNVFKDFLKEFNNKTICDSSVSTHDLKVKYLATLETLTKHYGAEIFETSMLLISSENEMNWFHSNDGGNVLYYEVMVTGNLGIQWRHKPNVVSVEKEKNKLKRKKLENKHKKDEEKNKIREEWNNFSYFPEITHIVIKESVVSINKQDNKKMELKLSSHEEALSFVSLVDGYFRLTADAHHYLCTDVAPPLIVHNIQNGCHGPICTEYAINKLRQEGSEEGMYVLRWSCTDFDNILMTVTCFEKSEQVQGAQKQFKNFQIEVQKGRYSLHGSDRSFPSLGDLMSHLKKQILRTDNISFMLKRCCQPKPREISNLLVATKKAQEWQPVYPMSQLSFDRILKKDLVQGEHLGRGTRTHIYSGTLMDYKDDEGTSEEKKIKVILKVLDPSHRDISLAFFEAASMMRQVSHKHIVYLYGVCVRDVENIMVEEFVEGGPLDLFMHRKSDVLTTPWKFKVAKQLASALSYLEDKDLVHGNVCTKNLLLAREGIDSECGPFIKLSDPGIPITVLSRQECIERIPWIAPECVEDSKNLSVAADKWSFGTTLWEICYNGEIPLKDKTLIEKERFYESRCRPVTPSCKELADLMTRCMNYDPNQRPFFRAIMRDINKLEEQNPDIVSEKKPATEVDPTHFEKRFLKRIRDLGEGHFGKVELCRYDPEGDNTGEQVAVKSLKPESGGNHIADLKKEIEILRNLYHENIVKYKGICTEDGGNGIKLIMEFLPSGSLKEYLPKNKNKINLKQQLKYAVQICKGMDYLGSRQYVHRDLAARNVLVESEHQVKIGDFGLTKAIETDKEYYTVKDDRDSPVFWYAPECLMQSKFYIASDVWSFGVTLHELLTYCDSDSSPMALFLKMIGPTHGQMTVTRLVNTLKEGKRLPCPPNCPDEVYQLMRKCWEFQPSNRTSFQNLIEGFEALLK

[3] = molecular target: Interleukin-1 receptor-associated kinase 1 (Homo sapiens) (UniProt P51617); assay: Inhibition of IRAK1 Lys2 labeling site in human A-375 cells at 5 uM by KiNativ Profiling analysis relative to control; format: cell-based
[4] = molecular target: Serine/threonine-protein kinase WNK3 (Homo sapiens) (UniProt Q9BYP7); assay: Inhibition of Wnk3 Lys2 labeling site in human A-375 cells at 0.5 uM by KiNativ Profiling analysis relative to control; format: cell-based
[5] = molecular target: Tyrosine-protein kinase CSK (Homo sapiens, UniProt P41240); assay: Inhibition of CSK (unknown origin) ACT labeling site by KiNativ Profiling analysis
Tyrosine-protein kinase CSK, sequence (P41240 whole entry): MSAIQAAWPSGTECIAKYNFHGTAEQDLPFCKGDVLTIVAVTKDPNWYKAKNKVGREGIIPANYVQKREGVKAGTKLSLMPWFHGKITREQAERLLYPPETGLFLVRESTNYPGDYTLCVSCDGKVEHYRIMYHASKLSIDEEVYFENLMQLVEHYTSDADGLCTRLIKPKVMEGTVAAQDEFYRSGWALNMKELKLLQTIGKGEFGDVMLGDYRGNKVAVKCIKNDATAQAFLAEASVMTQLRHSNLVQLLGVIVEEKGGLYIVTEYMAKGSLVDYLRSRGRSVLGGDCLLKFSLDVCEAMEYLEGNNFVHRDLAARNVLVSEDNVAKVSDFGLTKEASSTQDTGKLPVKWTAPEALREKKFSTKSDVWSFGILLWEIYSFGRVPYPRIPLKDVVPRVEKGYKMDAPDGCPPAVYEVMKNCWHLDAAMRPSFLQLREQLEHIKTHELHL

[6] = molecular target: Serine/threonine-protein kinase WNK4 (Homo sapiens) (UniProt Q96J92); assay: Inhibition of Wnk4 ACT labeling site in human A-375 cells at 5 uM by KiNativ Profiling analysis relative to control; format: cell-based
[7] = molecular target: Dual specificity mitogen-activated protein kinase kinase 2 (Homo sapiens) (UniProt P36507); assay: Inhibition of MAP2K2 Lys2 labeling site in human A-375 cells at 0.5 uM by KiNativ Profiling analysis relative to control; format: cell-based
[8] = molecular target: Mitogen-activated protein kinase 14 (Homo sapiens, UniProt Q16539); assay: Inhibition of p38 alpha in human A-375 cells at 5 uM by KiNativ Profiling analysis relative to control; format: cell-based
Mitogen-activated protein kinase 14, sequence (Q16539 whole entry): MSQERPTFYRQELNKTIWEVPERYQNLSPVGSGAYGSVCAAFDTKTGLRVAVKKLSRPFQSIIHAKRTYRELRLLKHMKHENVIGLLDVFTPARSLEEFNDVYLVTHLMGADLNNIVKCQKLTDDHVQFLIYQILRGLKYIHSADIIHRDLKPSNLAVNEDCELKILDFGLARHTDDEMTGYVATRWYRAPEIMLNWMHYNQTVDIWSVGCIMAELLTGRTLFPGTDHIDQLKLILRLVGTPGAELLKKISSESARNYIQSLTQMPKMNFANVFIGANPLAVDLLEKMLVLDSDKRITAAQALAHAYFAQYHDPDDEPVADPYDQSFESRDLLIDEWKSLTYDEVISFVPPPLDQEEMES

[9] = molecular target: Serine/threonine-protein kinase tousled-like 2 (Homo sapiens) (UniProt Q86UE8); assay: Inhibition of TLK2 Lys1 labeling site in human A-375 cells at 0.05 uM by KiNativ Profiling analysis relative to control; format: cell-based
[10] = molecular target: Serine/threonine-protein kinase 26 (Homo sapiens) (UniProt Q9P289); assay: Inhibition of MST4 ACT labeling site in human A-375 cells at 0.5 uM by KiNativ Profiling analysis relative to control; format: cell-based
Serine/threonine-protein kinase 26 (Homo sapiens), sequence (Q9P289 2-416 limits assumed): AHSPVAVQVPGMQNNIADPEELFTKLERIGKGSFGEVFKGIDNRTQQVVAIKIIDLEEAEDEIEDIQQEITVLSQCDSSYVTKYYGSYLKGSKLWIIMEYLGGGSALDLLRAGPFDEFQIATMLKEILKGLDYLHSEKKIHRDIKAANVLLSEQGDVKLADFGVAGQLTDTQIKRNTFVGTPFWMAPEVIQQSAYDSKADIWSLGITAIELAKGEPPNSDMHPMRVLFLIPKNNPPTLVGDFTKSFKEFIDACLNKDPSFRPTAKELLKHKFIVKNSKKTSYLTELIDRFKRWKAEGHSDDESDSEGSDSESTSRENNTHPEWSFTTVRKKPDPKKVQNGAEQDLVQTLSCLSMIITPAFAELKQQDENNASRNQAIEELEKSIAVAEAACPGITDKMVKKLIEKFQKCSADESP

[11] = molecular target: T2, Serine/threonine-protein kinase TBK1 (Homo sapiens) (UniProt Q9UHD2); assay: Inhibition of TBK1 Lys2 labeling site in human A-375 cells at 0.05 uM by KiNativ Profiling analysis relative to control; format: cell-based
T2 sequence (whole entry): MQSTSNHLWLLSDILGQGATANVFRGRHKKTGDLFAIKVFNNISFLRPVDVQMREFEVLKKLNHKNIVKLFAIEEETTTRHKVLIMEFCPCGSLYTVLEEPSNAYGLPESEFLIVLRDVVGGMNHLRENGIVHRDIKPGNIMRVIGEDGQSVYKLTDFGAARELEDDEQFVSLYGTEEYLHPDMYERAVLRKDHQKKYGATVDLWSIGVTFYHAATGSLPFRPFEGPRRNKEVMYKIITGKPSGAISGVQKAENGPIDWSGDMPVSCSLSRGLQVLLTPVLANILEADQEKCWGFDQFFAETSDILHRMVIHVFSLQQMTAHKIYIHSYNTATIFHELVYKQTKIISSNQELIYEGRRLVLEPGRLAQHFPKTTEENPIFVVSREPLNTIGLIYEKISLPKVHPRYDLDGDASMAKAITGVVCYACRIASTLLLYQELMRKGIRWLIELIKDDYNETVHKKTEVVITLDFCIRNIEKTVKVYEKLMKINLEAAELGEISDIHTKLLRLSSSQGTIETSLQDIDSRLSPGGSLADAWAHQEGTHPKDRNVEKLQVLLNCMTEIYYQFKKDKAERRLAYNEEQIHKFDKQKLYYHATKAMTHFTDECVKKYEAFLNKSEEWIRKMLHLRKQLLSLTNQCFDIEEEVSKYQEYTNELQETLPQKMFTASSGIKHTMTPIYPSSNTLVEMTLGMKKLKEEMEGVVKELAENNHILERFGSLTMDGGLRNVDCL

[12] = molecular target: eIF-2-alpha kinase GCN2 (Homo sapiens) (UniProt Q9P2K8); assay: Inhibition of GCN2 domain2 Lys1 labeling site in human A-375 cells at 5 uM by KiNativ Profiling analysis relative to control; format: cell-based
eIF-2-alpha kinase GCN2 (Homo sapiens), sequence (Q9P2K8 whole entry, the tested form may be a part): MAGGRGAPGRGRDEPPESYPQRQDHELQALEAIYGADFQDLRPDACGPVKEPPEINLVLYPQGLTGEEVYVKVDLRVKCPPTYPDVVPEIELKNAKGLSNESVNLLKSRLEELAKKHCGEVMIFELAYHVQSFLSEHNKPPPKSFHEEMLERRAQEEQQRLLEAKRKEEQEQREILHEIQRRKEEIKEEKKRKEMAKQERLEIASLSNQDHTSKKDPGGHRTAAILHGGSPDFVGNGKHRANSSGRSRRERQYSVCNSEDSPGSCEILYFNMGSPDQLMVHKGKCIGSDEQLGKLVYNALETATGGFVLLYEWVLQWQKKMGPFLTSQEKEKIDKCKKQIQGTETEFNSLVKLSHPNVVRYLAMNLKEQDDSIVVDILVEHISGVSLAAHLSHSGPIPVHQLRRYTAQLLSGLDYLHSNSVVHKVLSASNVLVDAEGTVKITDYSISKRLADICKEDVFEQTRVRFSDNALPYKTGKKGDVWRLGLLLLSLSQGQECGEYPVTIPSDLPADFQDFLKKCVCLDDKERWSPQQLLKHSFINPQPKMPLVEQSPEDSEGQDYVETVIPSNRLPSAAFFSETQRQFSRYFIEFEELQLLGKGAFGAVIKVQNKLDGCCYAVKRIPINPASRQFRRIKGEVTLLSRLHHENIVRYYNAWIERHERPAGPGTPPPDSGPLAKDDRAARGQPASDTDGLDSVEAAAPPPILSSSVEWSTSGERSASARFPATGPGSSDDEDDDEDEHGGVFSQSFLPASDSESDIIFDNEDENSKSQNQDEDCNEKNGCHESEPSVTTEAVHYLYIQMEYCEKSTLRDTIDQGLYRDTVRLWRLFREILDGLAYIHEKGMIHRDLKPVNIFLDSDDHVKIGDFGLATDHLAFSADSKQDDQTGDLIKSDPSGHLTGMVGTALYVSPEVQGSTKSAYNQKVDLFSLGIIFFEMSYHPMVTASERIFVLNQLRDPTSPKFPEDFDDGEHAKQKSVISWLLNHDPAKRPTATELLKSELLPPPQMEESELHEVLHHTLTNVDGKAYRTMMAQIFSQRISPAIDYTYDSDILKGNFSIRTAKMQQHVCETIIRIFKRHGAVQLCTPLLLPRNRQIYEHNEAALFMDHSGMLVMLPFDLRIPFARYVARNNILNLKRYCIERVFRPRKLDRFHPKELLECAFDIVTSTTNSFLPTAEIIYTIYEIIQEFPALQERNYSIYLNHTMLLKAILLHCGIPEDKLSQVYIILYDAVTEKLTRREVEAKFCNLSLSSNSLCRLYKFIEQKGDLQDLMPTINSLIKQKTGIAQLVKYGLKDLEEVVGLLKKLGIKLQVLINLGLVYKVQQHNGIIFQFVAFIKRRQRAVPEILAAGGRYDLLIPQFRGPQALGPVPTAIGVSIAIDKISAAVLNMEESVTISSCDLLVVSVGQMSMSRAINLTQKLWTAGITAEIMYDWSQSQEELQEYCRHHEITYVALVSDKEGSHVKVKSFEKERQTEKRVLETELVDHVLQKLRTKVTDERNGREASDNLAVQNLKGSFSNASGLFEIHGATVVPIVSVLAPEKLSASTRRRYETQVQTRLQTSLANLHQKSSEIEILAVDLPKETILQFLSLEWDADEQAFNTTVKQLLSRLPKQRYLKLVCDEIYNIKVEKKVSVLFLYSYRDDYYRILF

[13] = molecular target: MAP/microtubule affinity-regulating kinase 3 (Homo sapiens) (UniProt P27448); assay: Inhibition of MARK3 Lys1 labeling site in human A-375 cells at 0.05 uM by KiNativ Profiling analysis relative to control; format: cell-based
MAP/microtubule affinity-regulating kinase 3 (Homo sapiens), sequence (P27448 whole entry, looked up): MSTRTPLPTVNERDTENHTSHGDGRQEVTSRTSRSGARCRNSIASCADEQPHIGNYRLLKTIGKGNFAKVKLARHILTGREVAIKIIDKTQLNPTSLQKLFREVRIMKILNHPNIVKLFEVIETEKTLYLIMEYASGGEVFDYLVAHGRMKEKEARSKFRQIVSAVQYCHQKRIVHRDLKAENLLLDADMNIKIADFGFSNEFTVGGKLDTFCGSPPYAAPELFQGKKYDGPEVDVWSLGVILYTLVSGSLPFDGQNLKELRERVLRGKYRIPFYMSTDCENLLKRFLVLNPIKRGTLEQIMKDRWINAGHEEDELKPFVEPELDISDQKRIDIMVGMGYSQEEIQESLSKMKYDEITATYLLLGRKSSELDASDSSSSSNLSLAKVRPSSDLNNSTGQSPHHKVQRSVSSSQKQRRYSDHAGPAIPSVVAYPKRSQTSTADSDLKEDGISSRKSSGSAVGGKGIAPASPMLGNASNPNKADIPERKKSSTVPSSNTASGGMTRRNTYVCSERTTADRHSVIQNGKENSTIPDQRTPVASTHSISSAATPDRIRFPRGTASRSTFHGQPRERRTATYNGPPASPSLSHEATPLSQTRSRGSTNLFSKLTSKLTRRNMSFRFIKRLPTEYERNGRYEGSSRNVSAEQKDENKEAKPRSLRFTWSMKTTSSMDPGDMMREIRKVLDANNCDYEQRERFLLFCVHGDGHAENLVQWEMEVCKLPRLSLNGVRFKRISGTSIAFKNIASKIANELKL

[14] = molecular target: Mitogen-activated protein kinase 10 (Homo sapiens, UniProt P53779); assay: Inhibition of JNK3 Lys2 labeling site in human A-375 cells at 5 uM by KiNativ Profiling analysis relative to control; format: cell-based

Row | Structure (SMILES) | inhibition [1] | inhibition [2] | inhibition [3] | inhibition [4] | IC50 [5] | inhibition [6] | inhibition [7] | inhibition [8] | inhibition [9] | inhibition [10] | inhibition [11] | inhibition [12] | inhibition [13] | inhibition [14]
1 | CCN1CCN(Cc2ccc(NC(=O)c3ccc(C)c(Oc4ccnc5[nH]ccc45)c3)cc2C(F)(F)F)CC1 | 39.2% | 97.6% | 7.4% | -3% | 56.4 nM | 14.4% | -3.9% | 53.3% | 13.4% | 31.3% | 29.2% | 37.6% | -4.5% | 90.3%
2 | CCN1CCN(Cc2ccc(NC(=O)c3ccc(C)c(/C=C/c4cnc5[nH]ccc5c4OC)c3)cc2C(F)(F)F)CC1 | 78.1% | 73.4% | 61.1% | 7.9% | 80.9 nM | -4.5% | 1.8% | 83.3% | 17.1% | 18.3% | 19.8% | 81.1% | 16% | 76.9%
